# Compounds with a hit are over-represented: about 3.8% of the library has one in this group of screens.
# Kir21 block: inhibitors of mouse Kir2.1 inward-rectifier potassium channel. HEK293-Kir2.1, FluxOR thallium flux fluorescence; hits give low values. B-score at 10 µM. 310,000 compounds, 0.85% hits;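 active = fluorescence ratio B-score at or below minus 3 SD of library scores, with starting-brightness B-score within 2 SD, cut at about -4.2 in these data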;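 note: channel flux triggered by added potassium and thallium sulfate stimulus; B-score of peak minus minimum fluorescence over baseline after thallium stimulus; more negative B-score means stronger Kir2.1 block with less thallium influx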
# KCNQ1 block: inhibitors of human KCNQ1 channel, primary screen, cell-based, thallium flux, high-throughput; 310,000 compounds, 1.3% hits; CHO-K1 KCNQ1, FluxOR thallium flux fluorescence; hits give high values; Potassium voltage-gated channel subfamily KQT member 1 (Homo sapiens), P51787; B-score at 10 µM;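 active = compounds whose thallium flux B-score, printed positive for inhibition, exceeds three library SD while starting fluorescence stays within three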;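 note: channel opened by potassium depolarization with thallium stimulus after 20 min compound exposure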
# hERG protect: hERG rescue from dofetilide block, primary screen, cell-based, CHO-hERG, FluxOR thallium flux, dofetilide IC70. Voltage-gated inwardly rectifying potassium channel KCNH2 (Homo sapiens), Q12809. dofetilide IC70 present. activation (rescue from dofetilide block), less the hit threshold, % at 10 µM. 310,000 compounds, 0.51% hits;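 active = activation above the mean of controls blocked by dofetilide plus 5 SD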;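 note: thallium influx through hERG after potassium depolarization seen as dye fluorescence rise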
# KCNQ1 pot: potentiators or activators of KCNQ1 channel, primary screen, cell-based, thallium flux, high-throughput; B-score at 10 µM; AID 2648, 2010; CHO-K1 KCNQ1, thallium flux FluxOR fluorescence; hits give high values; Potassium voltage-gated channel subfamily KQT member 1 (Homo sapiens), P51787; 310,000 compounds, 0.35% hits;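 active = fluorescence ratio B-score, a plate-corrected score, at least three library SD, with initial intensity B-score within 5 SD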
#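 Medium – assay buffer, equal DMSO in all wells · Material – CHO-K1 cell line with stable KCNQ1 potassium channel expression · Signal – kinetic FluxOR thallium fluorescence, 10-s 1-Hz baseline, 110-s post-stimulus read · Compound – single concentration per compound, DMSO matched to controls · Schedule – 37 °C overnight plating, 90-min dark dye load, 20-min compound pretreatment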
# KCNK3 block: human KCNK3 channel inhibitors, primary screen, CHO cells, FluxOR thallium flux, B-score; Potassium channel subfamily K member 3 (Homo sapiens), O14649; FluxOR fluorescence; hits give low values; B-score at 10 µM; 340,000 compounds, 0.84% hits;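 active = B-score under library mean minus 4 SD, starting fluorescence ratio at most library mean plus 5 SD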;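 note: more negative B-score means stronger inhibition of thallium flux through KCNK3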
# KCNK9 block: KCNK9 potassium channel inhibitors, primary screen, HEK293 cells, thallium flux. Potassium channel subfamily K member 9 (Homo sapiens), Q9NPC2. FluxOR thallium flux fluorescence; hits give low values. B-score at 10 µM. 310,000 compounds, 1.2% hits. AID 488922, 2010;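 active = ratio B-score over 3 SD below the library mean, with starting fluorescence within 5 SD of its mean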;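 note: negative B-score means less thallium flux so channel inhibition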
# Target sequence (Q9NPC2 whole entry, looked up): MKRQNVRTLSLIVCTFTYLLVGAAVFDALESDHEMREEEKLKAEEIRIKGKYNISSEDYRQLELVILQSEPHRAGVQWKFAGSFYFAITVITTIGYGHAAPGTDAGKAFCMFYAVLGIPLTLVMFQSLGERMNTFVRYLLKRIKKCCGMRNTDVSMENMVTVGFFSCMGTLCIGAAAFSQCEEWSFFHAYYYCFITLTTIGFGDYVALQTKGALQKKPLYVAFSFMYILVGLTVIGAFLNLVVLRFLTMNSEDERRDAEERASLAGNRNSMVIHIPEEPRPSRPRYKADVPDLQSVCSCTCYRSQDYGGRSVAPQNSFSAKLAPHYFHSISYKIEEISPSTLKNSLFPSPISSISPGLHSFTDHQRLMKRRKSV
# KCNK9 block conf: KCNK9 potassium channel inhibitors, confirmation, HEK293 cells, thallium flux, duplicate | shares compounds with KCNK9 block | FluxOR thallium flux fluorescence | inhibition, % at 10 µM | 4,900 compounds, 43% hits | AID 492992, 2010;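 active = thallium signal inhibited by more than 5 SD of the compound-free buffer control wells, on both duplicate plates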
# Kir2-1 spec: mouse Kir2.1 channel inhibition, confirmation, selectivity assay for KCNK9 modulator project, cell-based, HEK293, thallium flux; inhibition, % at 10 µM; 4,900 compounds, 4% hits; AID 492993, 2010; Kir2.1 cells, FluxOR thallium flux fluorescence; shares compounds with KCNK9 block;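 active = thallium signal drop more than 5 SD beyond the mean of the no-compound control wells, seen in both duplicate plates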;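 note: signal is fluorescence rise after thallium addition divided by baseline fluorescence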
# HEK293 Tl ctr: thallium flux in non-induced HEK293 cells, confirmation, counter-screen for KCNK9 inhibitor project, cell-based, second counter screen, non-induced KCNK9-HEK293; AID 492997, 2010; inhibition, % at 10 µM; 4,900 compounds, 40% hits; FluxOR thallium flux; shares compounds with KCNK9 block;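 active = thallium signal drop beyond 5 SD of the untreated control mean, on both duplicate plates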
# KCNK3 inh conf: retest of human KCNK3 channel inhibitors, confirmation, CHO cells, FluxOR thallium flux, triplicate | 2,400 compounds, 99% hits | AID 651638, 2012 | FluxOR fluorescence; 0% buffer, 100% carvedilol maximal block | shares compounds with KCNK3 block | ratio percent of control, % at 10 µM;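 active = ratio percent of control, averaged over triplicates, above buffer control mean plus 5 SD, cut at about 64% in these data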;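 note: ratio is the fluorescence rise from min to max over baseline after thallium stimulus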
# KCNK3 noninduced: thallium flux inhibition in non-induced cells, primary screen, counter-screen for KCNK3 inhibitor project, cell-based, non-induced KCNK3 line, FluxOR thallium, triplicate; shares compounds with KCNK3 block; non-induced KCNK3 parental cells; hits give low values; thallium flux ratio (lower = more inhibition) at 10 µM; 2,400 compounds, 40% hits;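 active = thallium flux ratio, averaged over three wells, more than 5 SD below the buffer control mean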;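 note: host cells are CHO cells without KCNK3 induction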
# A number is an active result; i = inactive; nt = not tested or not shown.
SMILES,Kir21 block,KCNQ1 block,hERG protect,KCNQ1 pot,KCNK3 block,KCNK9 block,KCNK9 block conf,Kir2-1 spec,HEK293 Tl ctr,KCNK3 inh conf,KCNK3 noninduced
CCCN(N=Nc1cccc([N+](=O)[O-])c1)c1cccc([N+](=O)[O-])c1,i,i,i,i,-9.18,-12.4,50.0%,i,43.0%,115.0,i
O=C(Nc1ccc(CN2CCOCC2)cc1)c1cccc(-c2cc3ccccc3oc2=O)c1,i,i,i,i,i,i,nt,nt,nt,nt,nt
Cc1ccc(Cl)cc1N1CCN(C2CCCCC2NS(=O)(=O)c2ccccc2)CC1 (stereo not drawn),i,i,i,i,-9.35,-17.1,54.5%,i,43.0%,111.7,0.144
Cc1cccc(C2c3[nH]c4ccccc4c3CCN2Cc2cccn2-c2ncccn2)c1 (stereo not drawn),i,i,i,i,-13.7,-8.48,i,i,32.5%,113.3,i
COc1ccccc1C(=O)Oc1ccc(C(C)(C)C)cc1,i,i,i,i,-9.1,i,i,i,i,92.7,0.157
CCc1noc(C)c1C(=O)N1CCSC1=Nc1cccc(Cl)c1C,i,6,i,i,-11,-8.9,64%,i,42%,113,i
CCCCCCC(=O)N1CCCC(c2nc(-c3cccc(OC)c3)no2)C1 (stereo not drawn),i,i,i,i,i,i,i,i,i,nt,nt
C/C(=N\NC(=O)COc1ccc(C)cc1C(C)C)c1cc2ccccc2o1,i,i,i,i,i,i,i,i,i,nt,nt
Cc1cnc(C(=O)OC(C(=O)c2c[nH]c3ccccc23)c2ccccc2)cn1 (stereo not drawn),i,i,i,i,-11,-20,78%,i,35%,108,i
CCCOc1ccccc1C(=O)Nc1ccc(S(=O)(=O)N2CCN(C)CC2)cc1,i,i,i,i,i,i,nt,nt,nt,nt,nt
COC(/C(=N/O)c1ccc(Cl)cc1)c1ccccc1 (stereo not drawn),i,11,i,i,-9.66,-10.1,38.5%,i,48.0%,114.3,0.158
Cc1cc(C)c(S(=O)(=O)c2ccccc2C)c(OCC(C)(C)C)n1,i,i,i,i,i,-10,44%,i,53%,nt,nt
CCCCC(=O)Nc1cccc(-c2csc(-c3ccccc3)n2)c1,i,9,i,i,-10.2,-10.5,50.0%,i,30.0%,125.0,0.154
COc1ccc(-c2nc(-c3ccc(O)cc3O)cs2)cc1OC,i,i,i,i,-11.5,-13.2,49.5%,i,i,123.7,i
COc1ccc(CCNC(=O)c2cc3c(=O)n(C)c4ccccc4c3n2C)c(OC)c1,i,i,i,i,i,i,i,i,i,nt,nt
CCOC(=O)C(Cc1ccccc1)NC(C)=O (stereo not drawn),i,i,i,i,i,i,nt,nt,nt,nt,nt
Cc1onc(-c2ccc(Cl)cc2)c1-c1ccnc(SCC(=O)Nc2cc(Cl)cc(Cl)c2)n1,i,9,i,i,-13,-16,i,i,44%,101,0.15

# Screening results from PubChem.
